# Assay results from ChEMBL document CHEMBL4689842, “EUbOPEN Chemogenomics Library wave 1” (2021).
# System: HEK-293T
# Assay: Multiplex assay against HEK293T;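 for Population Tubulin-Different-Phenotype (%): share of the cells with healthy nuclei that show this phenotype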
# Format: toxicity, cell-based
# Details: human
# Procedure, shortened: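 Four dyes were applied at seeding to live cells: Hoechst33342, BioTracker Green Microtubule Cytoskeleton Dye, MitoTracker Red and Annexin V Alexa Fluor 680. Imaging after compound addition used a CQ1 microscope at 37°C and 5% CO2. CellPathfinder machine-learning gating then sorted cells into Hoechst high-intensity objects or normal cells, normal cells into healthy, pyknosed or fragmented nuclei, and pyknosed cells into mitotic or apoptotic, with tubulin, mitochondrial-mass and membrane-permeability phenotypes given as per cents of healthy-nucleus cells.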
# [1] = 12 h, 1 µM, compound concentration 1 uM, replicate 1
# [2] = 12 h, 1 µM, compound concentration 1 uM, replicate 2
# [3] = 12 h, 10 µM, compound concentration 10 uM, replicate 1
# [4] = 12 h, 10 µM, compound concentration 10 uM, replicate 2
# [5] = 24 h, 1 µM, compound concentration 1 uM, replicate 1
# [6] = 24 h, 1 µM, compound concentration 1 uM, replicate 2
# [7] = 24 h, 10 µM, compound concentration 10 uM, replicate 1
# [8] = 24 h, 10 µM, compound concentration 10 uM, replicate 2
# [9] = 48 h, 1 µM, compound concentration 1 uM, replicate 1
# [10] = 48 h, 1 µM, compound concentration 1 uM, replicate 2
# [11] = 48 h, 10 µM, compound concentration 10 uM, replicate 1
# [12] = 48 h, 10 µM, compound concentration 10 uM, replicate 2
structure (smiles),measurement,setting,value
C=CC(=O)Nc1cc2c(Nc3ccc(F)c(Cl)c3)ncnc2cc1OCCCN1CCOCC1.Cl.Cl [CANERTINIB DIHYDROCHLORIDE],Population Apoptotic (%),[1],70%
same,Population Fragmented Nuclei (%),[1],22%
same,Population Healthy Nuclei (%),[1],35%
same,Population Hoechst High Intensity Objects (%),[1],22%
same,Population Membrane Permeable-Phenotype (%),[1],24%
same,Population Mitochondria Different-Phenotype (%),[1],76%
same,Population Mitotic Cells (%),[1],29%
same,Population Normal (%),[1],77%
same,Population Pyknosed Nuclei (%),[1],41%
same,Population Tubulin-Different-Phenotype (%),[1],82%
same,Total Cell Count,[1],582
same,Population Apoptotic (%),[2],47%
same,Population Fragmented Nuclei (%),[2],4%
same,Population Healthy Nuclei (%),[2],80%
same,Population Hoechst High Intensity Objects (%),[2],7%
same,Population Membrane Permeable-Phenotype (%),[2],17%
same,Population Mitochondria Different-Phenotype (%),[2],92%
same,Population Mitotic Cells (%),[2],52%
same,Population Normal (%),[2],92%
same,Population Pyknosed Nuclei (%),[2],14%
same,Population Tubulin-Different-Phenotype (%),[2],97%
same,Total Cell Count,[2],863
same,Population Apoptotic (%),[3],28%
same,Population Fragmented Nuclei (%),[3],14%
same,Population Healthy Nuclei (%),[3],60%
same,Population Hoechst High Intensity Objects (%),[3],13%
same,Population Membrane Permeable-Phenotype (%),[3],3%
same,Population Mitochondria Different-Phenotype (%),[3],12%
same,Population Mitotic Cells (%),[3],71%
same,Population Normal (%),[3],86%
same,Population Pyknosed Nuclei (%),[3],24%
same,Population Tubulin-Different-Phenotype (%),[3],12%
same,Total Cell Count,[3],583
same,Population Apoptotic (%),[4],8%
same,Population Fragmented Nuclei (%),[4],6%
same,Population Healthy Nuclei (%),[4],88%
same,Population Hoechst High Intensity Objects (%),[4],3%
same,Population Membrane Permeable-Phenotype (%),[4],2%
same,Population Mitochondria Different-Phenotype (%),[4],16%
same,Population Mitotic Cells (%),[4],91%
same,Population Normal (%),[4],96%
same,Population Pyknosed Nuclei (%),[4],5%
same,Population Tubulin-Different-Phenotype (%),[4],16%
same,Total Cell Count,[4],1567
same,Population Apoptotic (%),[5],79%
same,Population Fragmented Nuclei (%),[5],21%
same,Population Healthy Nuclei (%),[5],37%
same,Population Hoechst High Intensity Objects (%),[5],24%
same,Population Membrane Permeable-Phenotype (%),[5],8%
same,Population Mitochondria Different-Phenotype (%),[5],69%
same,Population Mitotic Cells (%),[5],20%
same,Population Normal (%),[5],75%
same,Population Pyknosed Nuclei (%),[5],40%
same,Population Tubulin-Different-Phenotype (%),[5],56%
same,Total Cell Count,[5],612
same,Population Apoptotic (%),[6],29%
same,Population Fragmented Nuclei (%),[6],5%
same,Population Healthy Nuclei (%),[6],80%
same,Population Hoechst High Intensity Objects (%),[6],10%
same,Population Membrane Permeable-Phenotype (%),[6],4%
same,Population Mitochondria Different-Phenotype (%),[6],67%
same,Population Mitotic Cells (%),[6],70%
same,Population Normal (%),[6],89%
same,Population Pyknosed Nuclei (%),[6],13%
same,Population Tubulin-Different-Phenotype (%),[6],54%
same,Total Cell Count,[6],910
same,Population Apoptotic (%),[7],21%
same,Population Fragmented Nuclei (%),[7],14%
same,Population Healthy Nuclei (%),[7],75%
same,Population Hoechst High Intensity Objects (%),[7],9%
same,Population Membrane Permeable-Phenotype (%),[7],6%
same,Population Mitochondria Different-Phenotype (%),[7],7%
same,Population Mitotic Cells (%),[7],78%
same,Population Normal (%),[7],90%
same,Population Pyknosed Nuclei (%),[7],9%
same,Population Tubulin-Different-Phenotype (%),[7],12%
same,Total Cell Count,[7],665
same,Population Apoptotic (%),[8],10%
same,Population Fragmented Nuclei (%),[8],24%
same,Population Healthy Nuclei (%),[8],73%
same,Population Hoechst High Intensity Objects (%),[8],2%
same,Population Membrane Permeable-Phenotype (%),[8],3%
same,Population Mitochondria Different-Phenotype (%),[8],3%
same,Population Mitotic Cells (%),[8],89%
same,Population Normal (%),[8],97%
same,Population Pyknosed Nuclei (%),[8],2%
same,Population Tubulin-Different-Phenotype (%),[8],8%
same,Total Cell Count,[8],2738
COc1ncc(-c2ccc3nccc(-c4ccnnc4)c3c2)cc1NS(=O)(=O)c1ccc(F)cc1F [OMIPALISIB],Population Apoptotic (%),[1],60%
same,Population Fragmented Nuclei (%),[1],17%
same,Population Healthy Nuclei (%),[1],18%
same,Population Hoechst High Intensity Objects (%),[1],20%
same,Population Membrane Permeable-Phenotype (%),[1],2%
same,Population Mitochondria Different-Phenotype (%),[1],81%
same,Population Mitotic Cells (%),[1],39%
same,Population Normal (%),[1],80%
same,Population Pyknosed Nuclei (%),[1],64%
same,Population Tubulin-Different-Phenotype (%),[1],24%
same,Total Cell Count,[1],255
same,Population Apoptotic (%),[2],27%
same,Population Fragmented Nuclei (%),[2],8%
same,Population Healthy Nuclei (%),[2],14%
same,Population Hoechst High Intensity Objects (%),[2],6%
same,Population Membrane Permeable-Phenotype (%),[2],0%
same,Population Mitochondria Different-Phenotype (%),[2],37%
same,Population Mitotic Cells (%),[2],72%
same,Population Normal (%),[2],93%
same,Population Pyknosed Nuclei (%),[2],77%
same,Population Tubulin-Different-Phenotype (%),[2],16%
same,Total Cell Count,[2],180
same,Population Apoptotic (%),[3],62%
same,Population Fragmented Nuclei (%),[3],12%
same,Population Healthy Nuclei (%),[3],20%
same,Population Hoechst High Intensity Objects (%),[3],22%
same,Population Membrane Permeable-Phenotype (%),[3],0%
same,Population Mitochondria Different-Phenotype (%),[3],97%
same,Population Mitotic Cells (%),[3],37%
same,Population Normal (%),[3],77%
same,Population Pyknosed Nuclei (%),[3],67%
same,Population Tubulin-Different-Phenotype (%),[3],39%
same,Total Cell Count,[3],238
same,Population Apoptotic (%),[4],34%
same,Population Fragmented Nuclei (%),[4],4%
same,Population Healthy Nuclei (%),[4],12%
same,Population Hoechst High Intensity Objects (%),[4],6%
same,Population Membrane Permeable-Phenotype (%),[4],5%
same,Population Mitochondria Different-Phenotype (%),[4],42%
same,Population Mitotic Cells (%),[4],65%
same,Population Normal (%),[4],93%
same,Population Pyknosed Nuclei (%),[4],83%
same,Population Tubulin-Different-Phenotype (%),[4],26%
same,Total Cell Count,[4],161
same,Population Apoptotic (%),[5],47%
same,Population Fragmented Nuclei (%),[5],21%
same,Population Healthy Nuclei (%),[5],6%
same,Population Hoechst High Intensity Objects (%),[5],22%
same,Population Mitochondria Different-Phenotype (%),[5],71%
same,Population Mitotic Cells (%),[5],52%
same,Population Normal (%),[5],77%
same,Population Pyknosed Nuclei (%),[5],71%
same,Population Tubulin-Different-Phenotype (%),[5],50%
same,Total Cell Count,[5],280
same,Population Apoptotic (%),[6],29%
same,Population Fragmented Nuclei (%),[6],5%
same,Population Healthy Nuclei (%),[6],14%
same,Population Hoechst High Intensity Objects (%),[6],6%
same,Population Membrane Permeable-Phenotype (%),[6],0%
same,Population Mitochondria Different-Phenotype (%),[6],40%
same,Population Mitotic Cells (%),[6],70%
same,Population Normal (%),[6],93%
same,Population Pyknosed Nuclei (%),[6],79%
same,Population Tubulin-Different-Phenotype (%),[6],24%
same,Total Cell Count,[6],178
same,Population Apoptotic (%),[7],53%
same,Population Fragmented Nuclei (%),[7],14%
same,Population Healthy Nuclei (%),[7],20%
same,Population Hoechst High Intensity Objects (%),[7],24%
same,Population Membrane Permeable-Phenotype (%),[7],2%
same,Population Mitochondria Different-Phenotype (%),[7],91%
same,Population Mitotic Cells (%),[7],46%
same,Population Normal (%),[7],75%
same,Population Pyknosed Nuclei (%),[7],64%
same,Population Tubulin-Different-Phenotype (%),[7],52%
same,Total Cell Count,[7],228
same,Population Apoptotic (%),[8],37%
same,Population Fragmented Nuclei (%),[8],5%
same,Population Healthy Nuclei (%),[8],19%
same,Population Hoechst High Intensity Objects (%),[8],11%
same,Population Membrane Permeable-Phenotype (%),[8],3%
same,Population Mitochondria Different-Phenotype (%),[8],57%
same,Population Mitotic Cells (%),[8],63%
same,Population Normal (%),[8],88%
same,Population Pyknosed Nuclei (%),[8],75%
same,Population Tubulin-Different-Phenotype (%),[8],46%
same,Total Cell Count,[8],150
same,Population Fragmented Nuclei (%),[9],30%
same,Population Healthy Nuclei (%),[9],5%
same,Population Hoechst High Intensity Objects (%),[9],22%
same,Population Membrane Permeable-Phenotype (%),[9],0%
same,Population Mitochondria Different-Phenotype (%),[9],75%
same,Population Normal (%),[9],77%
same,Population Pyknosed Nuclei (%),[9],64%
same,Population Tubulin-Different-Phenotype (%),[9],41%
same,Total Cell Count,[9],286
same,Population Apoptotic (%),[10],44%
same,Population Fragmented Nuclei (%),[10],7%
same,Population Healthy Nuclei (%),[10],36%
same,Population Hoechst High Intensity Objects (%),[10],7%
same,Population Membrane Permeable-Phenotype (%),[10],1%
same,Population Mitochondria Different-Phenotype (%),[10],40%
same,Population Mitotic Cells (%),[10],55%
same,Population Normal (%),[10],92%
same,Population Pyknosed Nuclei (%),[10],55%
same,Population Tubulin-Different-Phenotype (%),[10],35%
same,Total Cell Count,[10],181
same,Population Apoptotic (%),[11],40%
same,Population Fragmented Nuclei (%),[11],20%
same,Population Healthy Nuclei (%),[11],24%
same,Population Hoechst High Intensity Objects (%),[11],21%
same,Population Membrane Permeable-Phenotype (%),[11],5%
same,Population Mitochondria Different-Phenotype (%),[11],76%
same,Population Mitotic Cells (%),[11],59%
same,Population Normal (%),[11],78%
same,Population Pyknosed Nuclei (%),[11],55%
same,Population Tubulin-Different-Phenotype (%),[11],57%
same,Total Cell Count,[11],202
same,Population Apoptotic (%),[12],38%
same,Population Fragmented Nuclei (%),[12],8%
same,Population Healthy Nuclei (%),[12],38%
same,Population Hoechst High Intensity Objects (%),[12],7%
same,Population Membrane Permeable-Phenotype (%),[12],0%
same,Population Mitochondria Different-Phenotype (%),[12],49%
same,Population Mitotic Cells (%),[12],61%
same,Population Normal (%),[12],92%
same,Population Pyknosed Nuclei (%),[12],54%
same,Population Tubulin-Different-Phenotype (%),[12],54%
same,Total Cell Count,[12],163
